Here are results for 17 compounds from ChEMBL document CHEMBL2029270, “Irreversible inhibition of epidermal growth factor receptor activity by 3-aminopropanamides” (J Med Chem, 2012).

The IC50 is the concentration that gives 50% inhibition. By inhibition is commonly meant the share of the control response that was lost under treatment.

The target of data set [1] is T1, Epidermal growth factor receptor (Homo sapiens, UniProt P00533). Briefly: Inhibition of human recombinant EGFR using Ulight-CAGAGAIETDKEYYTVKD as substrate after 15 mins by time-resolved fluorimetric analysis.
T1 sequence (P00533 whole entry): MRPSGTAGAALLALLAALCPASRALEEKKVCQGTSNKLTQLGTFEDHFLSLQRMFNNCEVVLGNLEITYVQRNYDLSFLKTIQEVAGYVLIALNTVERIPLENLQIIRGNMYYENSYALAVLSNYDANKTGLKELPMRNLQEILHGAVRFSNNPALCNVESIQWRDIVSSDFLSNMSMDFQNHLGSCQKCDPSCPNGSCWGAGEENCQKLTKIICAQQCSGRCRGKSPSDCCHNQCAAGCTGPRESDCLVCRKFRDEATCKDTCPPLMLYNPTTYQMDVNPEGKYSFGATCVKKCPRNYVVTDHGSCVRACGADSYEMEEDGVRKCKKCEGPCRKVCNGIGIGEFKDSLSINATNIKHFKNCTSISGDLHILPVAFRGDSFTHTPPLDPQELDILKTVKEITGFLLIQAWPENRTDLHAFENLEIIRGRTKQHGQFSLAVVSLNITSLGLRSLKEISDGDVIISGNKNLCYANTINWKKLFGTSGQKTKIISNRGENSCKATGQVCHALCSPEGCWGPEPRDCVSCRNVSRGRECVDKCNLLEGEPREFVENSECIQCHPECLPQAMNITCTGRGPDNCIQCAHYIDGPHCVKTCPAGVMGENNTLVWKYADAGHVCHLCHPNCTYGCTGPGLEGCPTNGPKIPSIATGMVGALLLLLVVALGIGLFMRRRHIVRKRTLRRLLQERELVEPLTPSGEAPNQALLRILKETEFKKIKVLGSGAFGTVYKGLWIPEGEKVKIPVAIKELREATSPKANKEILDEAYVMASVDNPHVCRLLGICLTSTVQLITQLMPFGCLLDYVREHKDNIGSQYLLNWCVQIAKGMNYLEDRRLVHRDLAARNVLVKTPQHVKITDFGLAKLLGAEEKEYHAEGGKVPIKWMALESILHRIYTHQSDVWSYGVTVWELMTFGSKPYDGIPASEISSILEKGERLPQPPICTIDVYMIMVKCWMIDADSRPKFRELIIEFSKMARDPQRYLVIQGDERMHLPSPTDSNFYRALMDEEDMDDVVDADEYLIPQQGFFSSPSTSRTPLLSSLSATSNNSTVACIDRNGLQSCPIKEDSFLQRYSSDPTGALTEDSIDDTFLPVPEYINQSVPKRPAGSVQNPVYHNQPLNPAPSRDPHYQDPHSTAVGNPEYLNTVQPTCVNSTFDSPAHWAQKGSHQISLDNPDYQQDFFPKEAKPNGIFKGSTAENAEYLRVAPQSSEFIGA
In data set [2] the target is T1, Epidermal growth factor receptor. Particulars: A549, at 1 µM.
The target is the same in data set [3]. To be noted: A549, at 1 µM. The source holds these as a separate data set.
In data set [4] the test system is NCI-H1975. Briefly: Antiproliferative activity against gefitinib-resistant human NCI-H1975 cells expressing EGFR T790M mutant after 3 days by MTT assay. Format: functional, cell-based. Particulars: NCI-H1975, 72 h. On the technique in general: Formazan colour is commonly taken as a measure of viable cells.
Data set [5] is described as follows: Chemical stability of the compound in 0.01 M borate buffer assessed as compound remaining at 1 uM after 24 hrs at pH 9. In kind it is physicochemical. Particulars: read-out: Stability. The gist of the method: (§1)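 Buffer stability at pH 7.4 or pH 9.0, compound at 1 μM, 37 °C for 24 h; percentage of parent left measured by LC−UV and LC−ESI-MS, mean ± SD, n = 3.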

The nature of data set [6]: Drug degradation of the compound assessed as thiol-conjugate formation at 1 uM up to 24 hrs at pH 7.4 in the presence of DTT. Format: physicochemical. To be noted: buffer, pH 7.4, 24 h. An outline of the steps: (§2)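 Conjugate formation checked by HPLC−UV and HPLC−ESI-MS after adding freshly prepared thiol (2 mM; cysteamine, NAC, DTT or reduced GSH) to PBS pH 7.4 holding compound at 1 μM, 37 °C; sampled up to 24 h.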

The nature of data set [7]: Chemical stability of the compound in 0.01 M PBS buffer assessed as compound remaining at 1 uM after 24 hrs at pH 7.4. Particulars: read-out: Stability. In kind it is physicochemical. The gist of the method:
as §1

A short description of data set [8]: Drug degradation of the compound assessed as thiol-conjugate formation at 1 uM up to 24 hrs at pH 7.4 in the presence of GSH. Format: physicochemical. To be noted: buffer, pH 7.4, 24 h. An outline of the steps:
as §2

Data set [9] in a line: Drug degradation of the compound assessed as thiol-conjugate formation at 1 uM up to 24 hrs at pH 7.4 in the presence of cysteamine. Format: physicochemical. Particulars: buffer, pH 7.4, 24 h. An outline of the steps: as §2
The nature of data set [10]: Drug degradation of the compound assessed as thiol-conjugate formation at 1 uM up to 24 hrs at pH 7.4 in the presence of NAC. In kind it is physicochemical. To be noted: buffer, pH 7.4, 24 h. The gist of the method:
as §2

The nature of data set [11]: Chemical stability of the compound assessed as compound remaining at 1 uM after 1 hr at pH 7.4 in the presence of cysteamine. Format: physicochemical. To be noted: buffer, read-out: Stability. The gist of the method: (§3)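 Test compound (1 μM) in PBS pH 7.4 with freshly prepared thiol (DTT, GSH, NAC or cysteamine, 2 mM), incubated 1 h at 37 °C; parent remaining quantified by LC−UV and LC−ESI-MS, mean ± SD, n = 3.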

The nature of data set [12]: Chemical stability of the compound assessed as compound remaining at 1 uM after 1 hr at pH 7.4 in the presence of NAC. To be noted: buffer, read-out: Stability. Format: physicochemical. An outline of the steps:
as §3

Data set [13] deals with A549. Briefly: Prodrug conversion in human A549 cell lysate assessed as N-(4-(3-bromophenylamino)quinazolin-6-yl)acrylamide level at 10 uM after 1 hr by HPLC-HRMS analysis. In kind it is ADME, cell-based. Particulars: a549, 1 h. The gist of the method: (§4)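 A549 cells grown 2 days, lysed by freeze/thaw; lysate pre-spiked with 2 mM cysteine, compound added from fresh DMSO stock to 10 μM final, 37 °C. Aliquots at 0, 1 and 4 h quenched with double volume acetonitrile, centrifuged, analysed by LC−HRMS in positive ion mode.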

Data set [14] is described as follows: Metabolic stability in rat plasma assessed as compound remaining at 1 uM after 24 hrs. In kind it is ADME, cell-free. Particulars: read-out: Stability. The gist of the method: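 Incubation of compound (1 μM) in 80% (v/v) rat plasma at 37 °C for 24 h; parent remaining determined by LC−UV and LC−ESI-MS, mean ± SD, n = 3.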
Data set [15] in a line: Chemical stability of the compound assessed as compound remaining at 1 uM after 1 hr at pH 7.4 in the presence of GSH. Format: physicochemical. To be noted: buffer, read-out: Stability. The gist of the method: as §3
The test system of data set [16] is A549. The data set is described as follows: Drug uptake in human A549 cells at 1 uM after 1 hr by LC-MS analysis. In kind it is ADME, cell-based. Particulars: a549, 1 h. An outline of the steps:
(§5)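 A549 cells plated 24 h, then exposed 1 h at 37 °C to 1 μM compound (0.1% DMSO final), assayed immediately or 8 h after three washes with fresh medium. Ethanol extraction at 4 °C, extract dried, redissolved, quantified by LC−MS against 50 nM–5 μM calibration (LOQ 50 nM, LOD 20 nM).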

Data set [17] can be described thus: Chemical stability of the compound assessed as compound remaining at 1 uM after 1 hr at pH 7.4 in the presence of DTT. Format: physicochemical. To be noted: buffer, read-out: Stability. An outline of the steps:
as §3

The target in data set [18] is T2, Receptor tyrosine-protein kinase erbB-2 (Homo sapiens, UniProt P04626). Briefly: Inhibition of ErbB2 up to 10 uM by time-resolved fluorometry.
T2 sequence (P04626 whole entry): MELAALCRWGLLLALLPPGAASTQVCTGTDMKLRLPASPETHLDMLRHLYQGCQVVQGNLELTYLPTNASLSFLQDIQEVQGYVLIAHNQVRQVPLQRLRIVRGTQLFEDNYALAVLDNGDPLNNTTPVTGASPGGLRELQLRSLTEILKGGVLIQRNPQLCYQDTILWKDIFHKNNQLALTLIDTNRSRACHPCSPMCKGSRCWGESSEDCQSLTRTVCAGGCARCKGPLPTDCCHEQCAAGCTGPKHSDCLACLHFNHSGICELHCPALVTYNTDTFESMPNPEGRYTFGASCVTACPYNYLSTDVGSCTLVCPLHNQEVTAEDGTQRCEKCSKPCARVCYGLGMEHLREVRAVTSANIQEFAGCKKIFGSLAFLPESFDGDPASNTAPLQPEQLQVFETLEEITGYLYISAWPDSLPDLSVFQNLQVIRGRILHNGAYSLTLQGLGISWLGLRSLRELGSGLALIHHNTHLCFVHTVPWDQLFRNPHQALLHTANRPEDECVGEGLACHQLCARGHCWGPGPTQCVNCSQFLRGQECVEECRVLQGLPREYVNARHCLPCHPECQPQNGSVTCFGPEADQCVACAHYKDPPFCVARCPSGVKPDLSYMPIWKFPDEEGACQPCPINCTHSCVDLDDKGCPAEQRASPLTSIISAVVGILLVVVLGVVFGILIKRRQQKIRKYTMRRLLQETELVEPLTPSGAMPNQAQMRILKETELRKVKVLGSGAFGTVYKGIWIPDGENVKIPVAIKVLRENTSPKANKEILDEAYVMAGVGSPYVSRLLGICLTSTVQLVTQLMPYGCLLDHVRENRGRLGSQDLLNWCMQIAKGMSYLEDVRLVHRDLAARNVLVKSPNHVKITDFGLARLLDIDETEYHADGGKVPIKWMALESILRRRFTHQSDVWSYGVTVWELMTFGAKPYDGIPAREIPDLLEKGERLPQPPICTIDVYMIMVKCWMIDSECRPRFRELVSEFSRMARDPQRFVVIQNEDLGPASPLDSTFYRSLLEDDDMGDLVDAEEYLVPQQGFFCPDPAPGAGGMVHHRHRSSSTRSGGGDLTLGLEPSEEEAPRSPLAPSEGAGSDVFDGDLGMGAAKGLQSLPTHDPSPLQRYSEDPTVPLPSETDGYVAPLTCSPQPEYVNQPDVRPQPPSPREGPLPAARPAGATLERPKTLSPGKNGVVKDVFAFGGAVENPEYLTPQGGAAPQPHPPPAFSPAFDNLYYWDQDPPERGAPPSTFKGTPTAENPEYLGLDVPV
Data set [19] concerns A549. Briefly: Drug metabolism in human A549 cell lysate assessed as N-(4-(3-bromophenylamino)quinazolin-6-yl)acrylamide-cysteine adduct level at 10 uM after 1 hr by HPLC-HRMS analysis. Format: ADME, cell-based. Particulars: a549, 1 h. The gist of the method: as §4
For data set [20], the system named is A549. The data set is described as follows: Drug uptake in human A549 cells at 1 uM incubated for 1 hr measured 8 hrs post-wash out by LC-MS analysis. Particulars: a549, 1 h. Format: ADME, cell-based. An outline of the steps: as §5
Data set [21] deals with NCI-H1975. Briefly: Ratio of gefitinib IC50 to compound IC50 for human NCI-H1975 cells. In kind it is functional.
Data set [22] addresses T2, Receptor tyrosine-protein kinase erbB-2. The data set is described as follows: Inhibition of ErbB2 by time-resolved fluorometry.
In data set [23] the target is Epidermal growth factor receptor (Homo sapiens, UniProt P00533, T790M). The data set is described as follows: (§6) Inhibition of EGFR T790M mutant autophosphorylation in human NCI-H1975 cells after 1 hr by Western blot analysis. In kind it is cell-based.
Sequence of Epidermal growth factor receptor (Homo sapiens, UniProt P00533, T790M) (P00533 whole entry T790M): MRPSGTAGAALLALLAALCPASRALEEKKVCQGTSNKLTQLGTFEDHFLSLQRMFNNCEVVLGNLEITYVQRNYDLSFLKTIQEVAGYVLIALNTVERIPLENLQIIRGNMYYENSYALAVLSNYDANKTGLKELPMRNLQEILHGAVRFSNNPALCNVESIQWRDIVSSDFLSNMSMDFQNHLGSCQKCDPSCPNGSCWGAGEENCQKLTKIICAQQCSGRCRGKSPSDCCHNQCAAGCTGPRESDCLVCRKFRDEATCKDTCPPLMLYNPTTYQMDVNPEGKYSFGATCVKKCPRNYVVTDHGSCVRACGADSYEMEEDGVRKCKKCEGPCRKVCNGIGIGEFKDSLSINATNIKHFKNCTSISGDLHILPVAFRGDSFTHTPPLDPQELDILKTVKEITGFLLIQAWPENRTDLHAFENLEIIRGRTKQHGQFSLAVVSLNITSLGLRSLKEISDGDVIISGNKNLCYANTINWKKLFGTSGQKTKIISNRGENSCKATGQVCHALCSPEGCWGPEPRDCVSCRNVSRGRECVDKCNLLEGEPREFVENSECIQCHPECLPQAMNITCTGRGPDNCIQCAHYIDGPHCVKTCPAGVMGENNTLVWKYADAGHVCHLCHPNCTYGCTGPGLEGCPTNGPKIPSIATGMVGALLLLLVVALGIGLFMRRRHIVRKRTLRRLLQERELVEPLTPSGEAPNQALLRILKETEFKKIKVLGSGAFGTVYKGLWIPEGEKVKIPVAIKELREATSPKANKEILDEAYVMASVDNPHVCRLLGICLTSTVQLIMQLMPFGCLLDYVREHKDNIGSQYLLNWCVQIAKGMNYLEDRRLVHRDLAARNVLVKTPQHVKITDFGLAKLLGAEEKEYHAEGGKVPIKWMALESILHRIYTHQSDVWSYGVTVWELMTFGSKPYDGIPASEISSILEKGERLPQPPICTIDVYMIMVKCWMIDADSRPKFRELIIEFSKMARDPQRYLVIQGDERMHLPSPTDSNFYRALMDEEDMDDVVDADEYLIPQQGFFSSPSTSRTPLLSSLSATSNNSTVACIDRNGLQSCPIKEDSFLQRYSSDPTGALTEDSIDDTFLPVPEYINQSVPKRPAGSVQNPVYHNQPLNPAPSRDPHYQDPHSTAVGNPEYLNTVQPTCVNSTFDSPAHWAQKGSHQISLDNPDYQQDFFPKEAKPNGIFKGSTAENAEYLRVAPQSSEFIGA
Data set [24] relates to Epidermal growth factor receptor (Homo sapiens), P00533 [T790M]. Described as §6. In kind it is cell-based.
Sequence of Epidermal growth factor receptor (Homo sapiens), P00533 [T790M] (P00533 whole entry T790M): as above

The source made the active and inactive calls. The calls are words filed in the database; no cut-off is given here.

Regarding `CCOc1cc2ncc(C#N)c(Nc3ccc(F)c(Cl)c3)c2cc1NC(=O)CCN1CCOCC1`, the results for the IC50 in data set [1] and in [4] were 2.02 nM and 3930 nM, respectively. The inhibition in data set [2] was determined as 86%; in data set [3], 48%.
Turning to `C=CC(=O)Nc1cc2c(Nc3ccc(F)c(Cl)c3)ncnc2cc1OCC`, the values for the IC50 in [1] and in data set [4] were 0.18 nM and 1620 nM, respectively. Further, the figures for the inhibition in data set [2] and in data set [3] were 96% and 99%, respectively.
For `CCOc1cc2ncc(C#N)c(Nc3ccc(F)c(Cl)c3)c2cc1NC(=O)CCN(C)C` the same measures were 0.68 nM, 2370 nM, 88% and 67%.
With `CN(C)CCC(=O)Nc1ccc2ncnc(Nc3cccc(Br)c3)c2c1`, the remaining at 24 h, 1 µM turned out to be 77% in data set [5], 97.5% in data set [7] and 98.7% in [14]. For the same compound, the Drug degradation entry in data set [6], in data set [8], in data set [9] and in [10] was “Not Active” throughout. Besides, the remaining at 1 h, 1 µM in data set [11] is 100%; in [12], 100%; in data set [15] it was 101%; in [17] it was 99.2%. Moreover, the Drug metabolism result in data set [13] and in data set [19] was “Active” in each case. For the same compound, the Drug uptake in data set [16] is 0.05 nmol/mg; in data set [20] it was “Not Active”. Also, the inhibition entry in data set [18] is “inactive”.
Turning to `CN(C)CCC(=O)N(C)c1ccc2ncnc(Nc3cccc(Br)c3)c2c1`, the IC50 is 17.4 nM in [1] and 13600 nM in [4]. The inhibition in [2] worked out at 47%; in [3], 10%.
Regarding `CCOc1cc2ncnc(Nc3ccc(F)c(Cl)c3)c2cc1NC(=O)CCN1CCOCC1`, the figures for the IC50 in data set [1] and in data set [4] were 0.29 nM and 2110 nM, respectively. Also, the inhibition in [2] and in data set [3] was 97% each time. For the same compound, in [21], the “Ratio IC50” value is reported as 3.
Take `O=C(CCN1CCOCC1)Nc1ccc2ncnc(Nc3cccc(Br)c3)c2c1`: the IC50 in [1] is 0.51 nM; in [4], over 20000 nM. The inhibition in data set [2] worked out at 98%; in data set [3], 91%.
In the case of `O=C(CCN1CCCCC1)Nc1ccc2ncnc(Nc3cccc(Br)c3)c2c1`, the IC50 turned out to be 0.27 nM in [1] and 6670 nM in data set [4]. For the same compound, the inhibition stood at 95% in data set [2] and 93% in [3].
For `CCOc1cc2ncc(C#N)c(Nc3ccc(OCc4ccccn4)c(Cl)c3)c2cc1NC(=O)CCN1CCOCC1` the same measures were 37.5 nM, 2760 nM, 48% and 39%.
As for `Nc1ccc2ncnc(Nc3cccc(Br)c3)c2c1`, the Drug uptake is reported as 0.105 nmol/mg in data set [16] and “Not Active” in data set [20].
For the compound `CCOc1cc2ncnc(Nc3ccc(F)c(Cl)c3)c2cc1NC(=O)CCN1CCCCC1`, the IC50 in data set [1] was found to be 0.51 nM; in data set [4] it was 1610 nM. The inhibition in data set [2] turned out to be 98%; in [3], 92%. Further, the “Ratio IC50” value in [21] worked out at 3.
With `CCOc1cc2ncc(C#N)c(Nc3ccc(OCc4ccccn4)c(Cl)c3)c2cc1NC(=O)CCN(C)C`, the IC50 in data set [1] amounted to 12.5 nM; in [22] it was 970 nM; in data set [4], 2030 nM. In addition, the inhibition in [2] came out at 61%; in data set [3], 59%.
Consider `CCOc1cc2ncc(C#N)c(Nc3ccc(OCc4ccccn4)c(Cl)c3)c2cc1NC(=O)CCN1CCCCC1`, for which the IC50 amounted to 24.8 nM in data set [1], 980 nM in [22], 150 nM in [23] and 710 nM in data set [4]. For the same compound, the inhibition is 71% in data set [2], “Dose-dependent effect” in data set [24] and 58% in data set [3]. Also, the “Ratio IC50” value in [21] came out at 11.
With `CCOc1cc2ncc(C#N)c(Nc3ccc(F)c(Cl)c3)c2cc1NC(=O)CCN1CCCCC1`, the IC50 in [1] was determined as 2.21 nM; in data set [4], 2730 nM. Also, the values for the inhibition in data set [2] and in data set [3] were 92% and 82%, respectively.
For the compound `CCOc1cc2ncnc(Nc3ccc(F)c(Cl)c3)c2cc1NC(=O)CCN(C)C`, the IC50 was 0.27 nM in data set [1] and 2210 nM in data set [4]. For the same compound, the inhibition came out at 98% in data set [2] and 100% in data set [3]. In data set [21], the “Ratio IC50” value was 3.
Take `C=CC(=O)Nc1cc2c(Nc3ccc(F)c(Cl)c3)c(C#N)cnc2cc1OCC`: the IC50 in data set [1] was 1.46 nM; in data set [4] it was 3570 nM. Besides, the inhibition in data set [2] amounted to 92%; in [3], 33%.
Take `C=CC(=O)Nc1ccc2ncnc(Nc3cccc(Br)c3)c2c1`: the values for the remaining at 24 h, 1 µM in data set [5], in data set [7] and in data set [14] were 105%, 102% and 21.8%, respectively. Also, the Drug degradation entry in data set [8], in data set [9] and in data set [10] was “Active” throughout. Besides, the remaining at 1 h, 1 µM came to 20.1% in data set [11], 85.6% in data set [12], 63.8% in data set [15] and 100% in [17]. Moreover, the Drug uptake result in data set [16] and in data set [20] was “Not Active” throughout.
